Reference: ChEMBL document CHEMBL6109036, “Azo derivatives of monoterpenes as anti-Helicobacter pylori agents: from synthesis to structure-based target investigation” (RSC Med Chem, 2025)
In brackets after ≈: the same amount, converted by molar mass.

Experiments:
Type in all cases: functional
Helicobacter pylori [1] = assay: Bactericidal activity against Helicobacter pylori NCTC 11637 measured after 72 hrs of incubation under microaerophilic conditions by modified broth dilution method; details: read-out: MBC99.9
Summary of the method: (§1)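 H. pylori (NCTC 11637, F1, 23, F4). Wells with no visible growth in the MIC assay spotted (10 μL) onto Skirrow agar. Plates incubated 72 h at 37 °C, microaerophilic, 100% humidity. MBC = concentration killing 99.9% of the initial inoculum. Triplicate, on at least three different days.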

Helicobacter pylori [2] = assay: Anti-bacterial activity against Helicobacter pylori NCTC 11637 measured after 72 hrs incubation by modified broth dilution method
Helicobacter pylori [3] = assay: Bactericidal against Helicobacter pylori Clinical isolate F4 measured after 72 hrs of incubation under microaerophilic conditions by modified broth dilution method; details: read-out: MBC99.9; summary of the method: as §1
Helicobacter pylori [4] = assay: Bactericidal against Helicobacter pylori measured after 72 hrs of incubation under microaerophilic conditions by modified broth dilution method; details: for MBC: Helicobacter pylori, read-out: MBC99.9
Summary of the method: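 Wells with no visible growth in the MIC assay spotted (10 μL) onto Skirrow agar. Plates incubated 72 h at 37 °C, microaerophilic, 100% humidity. Triplicate, on at least three different days.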

Helicobacter pylori [5] = assay: Anti-bacterial activity against Helicobacter pylori Clinical isolate 23 measured after 72 hrs incubation by modified broth dilution method
Helicobacter pylori [6] = assay: Bactericidal activity against Helicobacter pylori Clinical isolate F1 measured after 72 hrs of incubation under microaerophilic conditions by modified broth dilution method; details: read-out: MBC99.9; summary of the method: as §1
Helicobacter pylori [7] = assay: Anti-bacterial activity against Helicobacter pylori Clinical isolate F1 measured after 72 hrs incubation by modified broth dilution method
Helicobacter pylori [8] = assay: Anti-bacterial activity against Helicobacter pylori Clinical isolate F4 measured after 72 hrs incubation by modified broth dilution method
Helicobacter pylori [9] = assay: Anti-bacterial activity against Helicobacter pylori measured after 72 hrs incubation by modified broth dilution method
Helicobacter pylori [10] = assay: Bactericidal activity against Helicobacter pylori Clinical isolate 23 measured after 72 hrs of incubation under microaerophilic conditions by modified broth dilution method; details: read-out: MBC99.9; summary of the method: as §1

Row | MIC (Helicobacter pylori [2]) [mg/L] | MIC (Helicobacter pylori [5]) [mg/L] | MIC (Helicobacter pylori [7]) [mg/L] | MIC (Helicobacter pylori [8]) [mg/L] | MIC50 (Helicobacter pylori [9]) [mg/L] | MIC90 (Helicobacter pylori [9]) [mg/L] | SMILES | MBC (Helicobacter pylori [1]) [mg/L] | MBC (Helicobacter pylori [3]) [mg/L] | MBC (Helicobacter pylori [4]) [mg/L] | MBC (Helicobacter pylori [6]) [mg/L] | MBC (Helicobacter pylori [10]) [mg/L] | MBC90 (Helicobacter pylori [4]) [mg/L]
1 | 8 (≈ 52.6 µM) | 16 (≈ 105 µM) | 4 (≈ 26.3 µM) | 8 (≈ 52.6 µM) | 8 (≈ 52.6 µM) | 16 (≈ 105 µM) | COc1cccc(C=O)c1O | 16 (≈ 105 µM) | 8 (≈ 52.6 µM) | 16 (≈ 105 µM) | 4 (≈ 26.3 µM) | 16 (≈ 105 µM) | 
2 | 32 (≈ 195 µM) | 32 (≈ 195 µM) | 32 (≈ 195 µM) | 32 (≈ 195 µM) | 32 (≈ 195 µM) | 32 (≈ 195 µM) | C/C=C/c1ccc(O)c(OC)c1 | 32 (≈ 195 µM) | 32 (≈ 195 µM) | 32 (≈ 195 µM) | 32 (≈ 195 µM) | 32 (≈ 195 µM) | 
3 | > 128 | > 128 | > 128 | > 128 | > 128 | > 128 | C=CCc1cccc(OC)c1O | > 128 | > 128 | > 128 | > 128 | > 128 | 
4 | > 128 | 128 (≈ 274 µM) | 128 (≈ 274 µM) | > 128 | > 128 | > 128 | Cc1cc(O)c(C(C)C)cc1C1(c2cc(C(C)C)c(O)cc2C)OS(=O)(=O)c2ccccc21 | > 128 | > 128 |  | 128 (≈ 274 µM) | > 128 | >128
5 | 128 (≈ 380 µM) | > 128 | > 128 | > 128 | > 128 | > 128 | C=CCc1cc(/N=N/c2ccc(Cl)cc2Cl)c(O)c(OC)c1 | 128 (≈ 380 µM) | > 128 |  | > 128 | > 128 | >128
6 | 8 (≈ 28.4 µM) | 8 (≈ 28.4 µM) | 4 (≈ 14.2 µM) | 8 (≈ 28.4 µM) | 8 (≈ 28.4 µM) | 8 (≈ 28.4 µM) | COc1cc(C=O)cc(/N=N/c2ccc(C#N)cc2)c1O | 16 (≈ 56.9 µM) | 8 (≈ 28.4 µM) |  | 4 (≈ 14.2 µM) | 8 (≈ 28.4 µM) | 16 (≈ 56.9 µM)
7 | > 128 | > 128 | > 128 | > 128 | > 128 | > 128 | C=CCc1cc(/N=N/c2cccc(OC)c2)c(O)c(OC)c1 | > 128 | > 128 |  | > 128 | > 128 | >128
8 | 64 (≈ 220 µM) | 64 (≈ 220 µM) | 16 (≈ 55 µM) | 64 (≈ 220 µM) | 64 (≈ 220 µM) | 64 (≈ 220 µM) | COc1cc(C=O)cc(/N=N/c2ccccc2Cl)c1O | 64 (≈ 220 µM) | 64 (≈ 220 µM) |  | 16 (≈ 55 µM) | 64 (≈ 220 µM) | 64 (≈ 220 µM)
9 | 64 (≈ 204 µM) | 128 (≈ 409 µM) | 64 (≈ 204 µM) | 64 (≈ 204 µM) | 64 (≈ 204 µM) | 128 (≈ 409 µM) | C=CCc1cc(/N=N/c2ccc([N+](=O)[O-])cc2)c(O)c(OC)c1 | 64 (≈ 204 µM) | 128 (≈ 409 µM) |  | 64 (≈ 204 µM) | 128 (≈ 409 µM) | 128 (≈ 409 µM)
10 | 4 (≈ 13.9 µM) | 4 (≈ 13.9 µM) | 4 (≈ 13.9 µM) | 2 (≈ 6.93 µM) | 4 (≈ 13.9 µM) | 4 (≈ 13.9 µM) | Cc1cc(/N=N/c2ccccc2Cl)c(C(C)C)cc1O | 4 (≈ 13.9 µM) | 2 (≈ 6.93 µM) |  | 4 (≈ 13.9 µM) | 4 (≈ 13.9 µM) | 4 (≈ 13.9 µM)
11 | 16 (≈ 47.7 µM) | 32 (≈ 95.5 µM) | 8 (≈ 23.9 µM) | 16 (≈ 47.7 µM) | 16 (≈ 47.7 µM) | 32 (≈ 95.5 µM) | COc1cc(C=O)cc(/N=N/c2ccc(Br)cc2)c1O | 16 (≈ 47.7 µM) | 16 (≈ 47.7 µM) |  | 8 (≈ 23.9 µM) | 32 (≈ 95.5 µM) | 32 (≈ 95.5 µM)
12 | 128 (≈ 410 µM) | > 128 | > 128 | > 128 | > 128 | > 128 | C=CCc1cc(/N=N/c2ccc3c(c2)OCO3)c(O)c(OC)c1 | 128 (≈ 410 µM) | > 128 |  | > 128 | > 128 | >128
13 | 128 (≈ 440 µM) | 128 (≈ 440 µM) | 128 (≈ 440 µM) | 128 (≈ 440 µM) | 128 (≈ 440 µM) | > 128 | COc1cc(C=O)cc(/N=N/c2cccc(Cl)c2)c1O | > 128 | 128 (≈ 440 µM) |  | 128 (≈ 440 µM) | 128 (≈ 440 µM) | >128
14 | > 128 | > 128 | 64 (≈ 224 µM) | > 128 | > 128 | > 128 | COc1ccc(/N=N/c2cc(C=O)cc(OC)c2O)cc1 | > 128 | > 128 |  | 128 (≈ 447 µM) | > 128 | >128
15 | 128 (≈ 409 µM) | 128 (≈ 409 µM) | 128 (≈ 409 µM) | 128 (≈ 409 µM) | 128 (≈ 409 µM) | > 128 | C=CCc1cc(/N=N/c2cccc([N+](=O)[O-])c2)c(O)c(OC)c1 | 128 (≈ 409 µM) | 128 (≈ 409 µM) |  | > 128 | 128 (≈ 409 µM) | >128
16 | 128 (≈ 394 µM) | 64 (≈ 197 µM) | 64 (≈ 197 µM) | 128 (≈ 394 µM) | 64 (≈ 197 µM) | 128 (≈ 394 µM) | COc1cc(C=O)cc(/N=N/c2ccc(Cl)c(Cl)c2)c1O | 128 (≈ 394 µM) | 128 (≈ 394 µM) |  | 64 (≈ 197 µM) | 128 (≈ 394 µM) | 128 (≈ 394 µM)
17 | 4 (≈ 14.8 µM) | 8 (≈ 29.6 µM) | 2 (≈ 7.4 µM) | 8 (≈ 29.6 µM) | 4 (≈ 14.8 µM) | 8 (≈ 29.6 µM) | COc1cc(C=O)cc(/N=N/c2ccc(C)cc2)c1O | 4 (≈ 14.8 µM) | 8 (≈ 29.6 µM) |  | 2 (≈ 7.4 µM) | 8 (≈ 29.6 µM) | 8 (≈ 29.6 µM)
18 | 128 (≈ 402 µM) | > 128 | > 128 | > 128 | > 128 | > 128 | C=CCc1cc(/N=N/c2cccc3ccccc23)c(O)c(OC)c1 | 128 (≈ 402 µM) | > 128 |  | > 128 | > 128 | >128
19 | 128 (≈ 453 µM) | 64 (≈ 227 µM) | 128 (≈ 453 µM) | 64 (≈ 227 µM) | 64 (≈ 227 µM) | 128 (≈ 453 µM) | C=CCc1cc(/N=N/c2ccccc2C)c(O)c(OC)c1 | 128 (≈ 453 µM) | 64 (≈ 227 µM) |  | 128 (≈ 453 µM) | 64 (≈ 227 µM) | 128 (≈ 453 µM)
20 | 8 (≈ 26.6 µM) | 8 (≈ 26.6 µM) | 16 (≈ 53.1 µM) | 8 (≈ 26.6 µM) | 8 (≈ 26.6 µM) | 16 (≈ 53.1 µM) | COc1cc(C=O)cc(/N=N/c2cccc([N+](=O)[O-])c2)c1O | 8 (≈ 26.6 µM) | 16 (≈ 53.1 µM) |  | 16 (≈ 53.1 µM) | 8 (≈ 26.6 µM) | 16 (≈ 53.1 µM)
21 | 0.064 (≈ 0.0856 µM) | 0.064 (≈ 0.0856 µM) | 4 (≈ 5.35 µM) | > 256 | 0.064 (≈ 0.0856 µM) | 256 (≈ 342 µM) | CC[C@H]1OC(=O)[C@H](C)[C@@H](O[C@H]2C[C@@](C)(OC)[C@@H](O)[C@H](C)O2)[C@H](C)[C@@H](O[C@@H]2O[C@H](C)C[C@H](N(C)C)[C@H]2O)[C@](C)(OC)C[C@@H](C)C(=O)[C@H](C)[C@@H](O)[C@]1(C)O [CLARITHROMYCIN] | 0.064 (≈ 0.0856 µM) | 256 (≈ 342 µM) |  | 8 (≈ 10.7 µM) | 0.064 (≈ 0.0856 µM) | 
